Experimental data reported in ChEMBL document CHEMBL1143844, “Biochemical studies on the mechanism of human immunodeficiency virus type 1 reverse transcriptase resistance to 1-(beta-D-dioxolane)thymine triphosphate” (Antimicrob Agents Chemother, 2007).

Tests used:
[1] = Inhibition of HIV1 reverse transcriptase 75I/77L/116Y/151M mutant in presence of 5 mM ATP by heteropolymeric DNA polymerase assay; design: species or system Human immunodeficiency virus 1
Summary of the method: (§1)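 Heteropolymeric DNA polymerase assay with ATP added at 5 mM. Purified HIV-1 RT at 30–100 pM acts on a plate-bound DNA primer with a 5′-A12-(GTCA)5-3′ template. dATP, dGTP, dCTP and BrdUTP at 1.0 μM each. Incubation 180 min at 33°C. BrdUMP incorporation read via anti-BrdU-AP at 405 nm after NaOH dehybridization. IC50 from seven inhibitor concentrations, at least two experiments in duplicate.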

[2] = target: T1, Human immunodeficiency virus type 1 reverse transcriptase (Human immunodeficiency virus 1, UniProt Q72547); assay: Inhibition of HIV1 LAI reverse transcriptase wild type LAI by heteropolymeric DNA polymerase assay
Summary of the method: (§2)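 Heteropolymeric assay without ATP: plate-bound 18-mer DNA primer (~110 nM) with 50-mer 5′-A12-(GTCA)5 template (190 nM). dATP, dGTP, dCTP and BrdUTP at 1.0 μM each, in HEPES 50 mM pH 7.3, MgCl2 10 mM. RT 30–100 pM, 33°C for 180 min, then NaOH dehybridization and anti-BrdU-AP tracer read at 405 nm. IC50 from seven triphosphate concentrations; two to four runs in duplicate.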

[3] = target: T1, Human immunodeficiency virus type 1 reverse transcriptase; assay: Inhibition of HIV1 pNL4-3 reverse transcriptase wild type pNL4-3 by heteropolymeric DNA polymerase assay; summary of the method: as §2
[4] = Inhibition of HIV1 pNL4-3 reverse transcriptase 115F mutant by heteropolymeric DNA polymerase assay; design: species or system Human immunodeficiency virus 1
Summary of the method: (§3)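 Purified p66/p51 HIV-1 RT, or p66 homodimer for 65R, at 30–100 pM (about 1.5–4.5 mU/well). Plate-bound 18-mer DNA primer on a 50-base 5′-A12-(GTCA)5-3′ DNA template. dATP, dGTP, dCTP and BrdUTP at 1.0 μM each, no ATP. Buffer: HEPES 50 mM pH 7.3, 10 mM MgCl2. Incubation 180 min at 33°C, NaOH dehybridization, anti-BrdU-AP tracer, A405. IC50 from seven inhibitor concentrations, at least two experiments in duplicate.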

[5] = Inhibition of HIV1 reverse transcriptase wild type HXB2(a) in presence of 1 uM dNTP by heteropolymeric DNA polymerase assay; design: species or system Human immunodeficiency virus 1
Summary of the method: (§4)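 Heteropolymeric DNA assay containing 5 mM ATP on the 5′-A12-(GTCA)5 template, with each dNTP (BrdUTP in place of TTP) at 1 μM or, in the modified version, 20 μM. HEPES 50 mM pH 7.3, MgCl2 10 mM, 33°C for 180 min, then NaOH step and anti-BrdU-AP readout at 405 nm. Mean IC50 from at least two runs in duplicate.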

[6] = Inhibition of HIV1 reverse transcriptase 41L/69S-SG/210W/215Y mutant in presence of 5 mM ATP by heteropolymeric DNA polymerase assay; design: species or system Human immunodeficiency virus 1; summary of the method: as §1
[7] = Inhibition of HIV1 reverse transcriptase 41L/67N/70R/184V/210W/215Y mutant in presence of 5 mM ATP by heteropolymeric DNA polymerase assay; design: species or system Human immunodeficiency virus 1; summary of the method: as §1
[8] = Inhibition of HIV1 reverse transcriptase 184V mutant in presence of 5 mM ATP by heteropolymeric DNA polymerase assay; design: species or system Human immunodeficiency virus 1; summary of the method: as §1
[9] = Inhibition of HIV1 reverse transcriptase wild type HXB2(a) in presence of 5 mM ATP by heteropolymeric DNA polymerase assay; design: species or system Human immunodeficiency virus 1
Summary of the method: (§5)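 Heteropolymeric DNA assay with 5 mM ATP added: immobilized 18-mer primer, 5′-A12-(GTCA)5 50-mer template, dATP/dGTP/dCTP/BrdUTP at 1.0 μM each, HEPES 50 mM pH 7.3, MgCl2 10 mM. RT 30–100 pM, incubated at 33°C for 180 min. NaOH strand separation, then anti-BrdU-AP detection at 405 nm. IC50 fitted from seven inhibitor concentrations; two to four runs in duplicate.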

[10] = Inhibition of HIV1 reverse transcriptase 75I/77L/116Y/151M/184V mutant in presence of 5 mM ATP by heteropolymeric DNA polymerase assay; design: species or system Human immunodeficiency virus 1; summary of the method: as §1
[11] = Inhibition of HIV1 reverse transcriptase wild type HXB2(b) in presence of 5 mM ATP by heteropolymeric DNA polymerase assay; design: species or system Human immunodeficiency virus 1; summary of the method: as §5
[12] = target: T1, Human immunodeficiency virus type 1 reverse transcriptase; assay: Inhibition of HIV1 LAI reverse transcriptase wild type in presence of 5 mM ATP by heteropolymeric DNA polymerase assay; summary of the method: as §5
[13] = Inhibition of HIV1 LAI reverse transcriptase 65R mutant in presence of 5 mM ATP by heteropolymeric DNA polymerase assay; design: species or system Human immunodeficiency virus 1; summary of the method: as §1
[14] = target: T1, Human immunodeficiency virus type 1 reverse transcriptase; assay: Inhibition of HIV1 pNL4-3 reverse transcriptase wild type pNL4-3 in presence of 5 mM ATP by heteropolymeric DNA polymerase assay; summary of the method: as §5
[15] = Inhibition of HIV1 pNL4-3 reverse transcriptase 115F mutant in presence of 5 mM ATP by heteropolymeric DNA polymerase assay; design: species or system Human immunodeficiency virus 1; summary of the method: as §1
[16] = Inhibition of HIV1 reverse transcriptase 184V mutant by heteropolymeric DNA polymerase assay; design: species or system Human immunodeficiency virus 1; summary of the method: as §3
[17] = Inhibition of HIV1 reverse transcriptase 41L/69S-SG/210W/215Y mutant by heteropolymeric DNA polymerase assay; design: species or system Human immunodeficiency virus 1; summary of the method: as §3
[18] = Inhibition of HIV1 reverse transcriptase 75I/77L/116Y/151M mutant by heteropolymeric DNA polymerase assay; design: species or system Human immunodeficiency virus 1; summary of the method: as §3
[19] = Inhibition of HIV1 reverse transcriptase 75I/77L/116Y/151M/184V mutant by heteropolymeric DNA polymerase assay; design: species or system Human immunodeficiency virus 1; summary of the method: as §3
[20] = Inhibition of HIV1 reverse transcriptase 41L/67N/70R/210W/215Y mutant in presence of 20 uM dNTP by heteropolymeric DNA polymerase assay; design: species or system Human immunodeficiency virus 1
Summary of the method: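 DNA polymerase assay with 5 mM ATP and purified HIV-1 RT (HXB2 background) on a plate-bound primer with a 5′-A12-(GTCA)5-3′ template. Each dNTP (dATP, dGTP, dCTP, BrdUTP) is set at either 1 μM or 20 μM. Incubation 180 min at 33°C, anti-BrdU-AP readout at 405 nm. IC50 from at least two experiments in duplicate. Fold change is relative to wild-type RT at the same dNTP level.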

[21] = Inhibition of HIV1 reverse transcriptase wild type HXB2(a) in presence of 5'-A12-(GTCA)5-3' by heteropolymeric DNA polymerase assay; design: species or system Human immunodeficiency virus 1; summary of the method: as §4
[22] = Inhibition of HIV1 HXB2 reverse transcriptase 41L/67N/70R/215Y/219Q mutant in presence of 5 mM ATP by heteropolymeric DNA polymerase assay
[23] = Inhibition of HIV1 reverse transcriptase 41L/69S-SG/210W/215Y mutant in presence of 5'-A12-(GTCA)5-3' by heteropolymeric DNA polymerase assay

SMILES	IC50 [1] [µM]	IC50 [2] [µM]	IC50 [3] [µM]	IC50 [4] [µM]	IC50 [5] [µM]	IC50 [6] [µM]	IC50 [7] [µM]	IC50 [8] [µM]	IC50 [9] [µM]	IC50 [10] [µM]	IC50 [11] [µM]	IC50 [12] [µM]	IC50 [13] [µM]	IC50 [14] [µM]	IC50 [15] [µM]	IC50 [16] [µM]	IC50 [17] [µM]	IC50 [18] [µM]	IC50 [19] [µM]	IC50 [20] [µM]	also measured
Cc1cn([C@H]2C[C@H](N=[N+]=[N-])[C@@H](COP(=O)(O)OP(=O)(O)OP(=O)(O)O)O2)c(=O)[nH]c1=O [ZIDOVUDINE TRIPHOSPHATE]	9	0.08	0.13	0.13	0.46	4.4	0.9	0.52	0.46	22	0.48	0.3	0.61	0.42	0.55	0.25	0.16	5.1	10.6	16	IC50 [21]: 0.46 µM; IC50 [22]: 2.5 µM; IC50 [23]: 4.4 µM
C[C@H](Cn1cnc2c(N)ncnc21)OCP(=O)(O)OP(=O)(O)OP(=O)(O)O	11	0.55	1.2	1.1	3.3	24	5.9	2.3	3.3	4.6	3.2	1.3	21	4	3.7	2.2	3.7	8	2.9	49	IC50 [21]: 3.3 µM; IC50 [22]: 10.5 µM; IC50 [23]: 24 µM
Cc1cn([C@H]2CO[C@@H](COP(=O)(O)OP(=O)(O)OP(=O)(O)O)O2)c(=O)[nH]c1=O	6.1	0.11	0.1	0.08	0.38	1.6	0.7	0.5	0.38	15	0.38	0.19	0.75	0.3	0.2	0.18	0.11	2.1	7.1	2.4	IC50 [21]: 0.38 µM; IC50 [22]: 0.84 µM; IC50 [23]: 1.6 µM
